In PubChem BioAssay AID588578 (Sanford-Burnham Center for Chemical Genomics, 2011):
The source made the active and inactive calls.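 Rule for the calls: active = IC50 at or below 20 µM; inactive = the rest.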

Target: Bcl-2-like protein 1 (Homo sapiens) (UniProt Q07817)
Experiment: displacement of Bim BH3 peptide from Bcl-XL – biochemical, fluorescence polarization, GST-Bcl-XL, FITC-Bim, selectivity assay for Bcl-B inhibitor project, SAR follow-up (AID 588578)
How it was run: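 Test system: purified GST-Bcl-XL lacking C-terminal transmembrane region, E. coli-expressed; Medium: HEPES buffer pH 7.5 with Tween-20 and TCEP; Reagent: FITC-Bim probe peptide; Compound: ten doses, twofold serial dilution; Timing: compound-protein preincubation 20 min at 4 °C, tracer 10 min at RT, dark; Measure: IC50 from sigmoidal non-linear dose-response fit.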

Bcl-2-like protein 1 (Homo sapiens), sequence (Q07817 whole entry, looked up): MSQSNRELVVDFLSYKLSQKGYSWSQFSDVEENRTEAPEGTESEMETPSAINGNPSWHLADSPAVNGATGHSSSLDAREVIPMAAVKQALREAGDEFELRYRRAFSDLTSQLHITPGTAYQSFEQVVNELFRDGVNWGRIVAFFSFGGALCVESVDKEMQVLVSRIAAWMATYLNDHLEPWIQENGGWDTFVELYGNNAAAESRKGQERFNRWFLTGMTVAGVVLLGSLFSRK

Question: For COc1ccc2c(c1)-c1c(c(=O)n(Cc3ccccc3)c3nnnn13)C1(CCCC1)C2, which IC50 is on record?
Answer: > 20 µM (inactive)

Question: Which IC50 does the source give for Cc1ccc2c(c1)-c1c(c(=O)n(Cc3ccccc3)c3nnnn13)C1(CCCCC1)C2 here?
Answer: > 20 µM (inactive)

Question: With O=c1[nH]c(CN2CCCC2)nc2c1C1(CCCC1)Cc1ccccc1-2 as the compound, how does the IC50 read?
Answer: > 20 µM (inactive)

Question: For O=c1c2c(n3nnnc3n1Cc1ccccc1)-c1cc(F)ccc1CC21CCCC1, which IC50 is on record?
Answer: > 20 µM (inactive)

Question: How did the IC50 turn out when COc1ccc(Cn2c(=O)c3c(n4nnnc24)-c2cc(C)ccc2CC3(C)C)cc1 was run?
Answer: > 20 µM (inactive)

Question: How did the IC50 turn out when O=C1CC(c2ccc(F)cc2)CC2=C1C(c1cccc(Cl)c1)n1ncnc1N2 (stereo not drawn) was run?
Answer: > 20 µM (inactive)

Question: With O=c1c2c(n3nnnc3n1Cc1ccccc1)-c1cc(F)ccc1CC21CCCCC1 as the compound, how does the IC50 read?
Answer: > 20 µM (inactive)

Question: Cc1ccc2c(c1)-c1c(c(=O)n(Cc3ccc(F)cc3)c3nnnn13)C1(CCCCC1)C2 was tested. Which IC50 did it give?
Answer: > 20 µM (inactive)

Question: With O=c1c2c(n3nnnc3n1Cc1ccccc1)-c1ccccc1CC21CCCCC1 as the compound, how does the IC50 read?
Answer: > 20 µM (inactive)

Question: O=c1c2cnc3ncnn3c2ccn1CCc1cnc[nH]1 was tested. Which IC50 did it give?
Answer: > 20 µM (inactive)

Question: Which IC50 does the source give for O=c1c2c(n3cnnc3n1Cc1ccccc1)-c1ccccc1CC21CCCCC1 here?
Answer: > 20 µM (inactive)

Question: For COc1ccc2c(c1)-c1c(c(=O)n(Cc3ccccc3)c3nncn13)C(C)(C)C2, which IC50 is on record?
Answer: > 20 µM (inactive)

Question: How did the IC50 turn out when COc1ccc2c(c1)-c1c(c(=O)n(Cc3ccc(Cl)cc3)c3nnnn13)C(C)(C)C2 was run?
Answer: > 20 µM (inactive)

Question: Which IC50 does the source give for Cc1ccc2c(c1)-c1c(c(=O)n(Cc3ccccc3)c3nnnn13)C(C)(C)C2 here?
Answer: > 20 µM (inactive)

Question: For O=c1c2c(-c3ccccc3)n3ncnc3nc2ccn1-c1ccccc1, which IC50 is on record?
Answer: > 20 µM (inactive)

Question: With Cc1ccc2c(c1)-c1c(c(=O)n(Cc3ccc(Cl)cc3)c3nnnn13)C1(CCCCC1)C2 as the compound, how does the IC50 read?
Answer: > 20 µM (inactive)

Question: For Cc1ccc2c(c1)-c1c(c(=O)n(Cc3ccc(F)cc3)c3nncn13)C1(CCCCC1)C2, which IC50 is on record?
Answer: > 20 µM (inactive)

Question: Cc1ccc2c(c1)-c1c(c(=O)n(Cc3ccccc3)c3nncn13)C(C)(C)C2 was tested. Which IC50 did it give?
Answer: > 20 µM (inactive)

Question: For O=c1[nH]c(NCCCO)nc2c1C1(CCCCC1)Cc1ccccc1-2, which IC50 is on record?
Answer: > 20 µM (inactive)

Question: For c1ccc(OCc2nc3c4c(ncn3n2)-c2ccccc2CC42CCCC2)cc1, which IC50 is on record?
Answer: > 20 µM (inactive)

Question: Which IC50 does the source give for CC1(C)CC(n2c(=S)[nH]c3c(c2=O)C2(CCCC2)Cc2ccccc2-3)CCO1 (stereo not drawn) here?
Answer: > 20 µM (inactive)

Question: How did the IC50 turn out when O=c1c2c(n3cnnc3n1C1CCCCC1)-c1ccccc1CC21CCCCC1 was run?
Answer: > 20 µM (inactive)

Question: Which IC50 does the source give for O=c1c2c(n3nnnc3n1Cc1ccc(Cl)cc1)-c1ccccc1CC21CCCC1 here?
Answer: > 20 µM (inactive)

Question: For O=c1c2cnc3nc(-c4ccccc4)nn3c2ccn1CCc1cnc[nH]1, which IC50 is on record?
Answer: > 20 µM (inactive)

Question: Which IC50 does the source give for O=c1c2ccccc2nc2n1C1(CCCCC1)Cc1ccccc1-2 here?
Answer: > 20 µM (inactive)

Question: For COc1ccc2c(c1)-c1c(c(=O)n(Cc3ccc(Cl)cc3)c3nnnn13)C1(CCCC1)C2, which IC50 is on record?
Answer: > 20 µM (inactive)

Question: Which IC50 does the source give for O=C1CCCC2=C1C(c1cc(Br)ccc1F)n1ncnc1N2 (stereo not drawn) here?
Answer: > 20 µM (inactive)

Question: With O=c1c2c(nc3[nH]ncn13)-c1ccccc1CC21CCCCC1 as the compound, how does the IC50 read?
Answer: > 20 µM (inactive)

Question: For C=C(C)Cn1c(=O)c2c(n3nnnc13)-c1ccccc1CC21CCCC1, which IC50 is on record?
Answer: > 20 µM (inactive)

Question: How did the IC50 turn out when COc1ccc2c(c1)-c1c(c(=O)n(Cc3ccc(Cl)cc3)c3nncn13)C1(CCCC1)C2 was run?
Answer: > 20 µM (inactive)

Question: For O=c1c2c(nc3n1CCS3)-c1ccccc1CC21CCCCC1, which IC50 is on record?
Answer: > 20 µM (inactive)

Question: Which IC50 does the source give for O=c1c2c(n3cnnc3n1Cc1ccc(Cl)cc1)-c1ccccc1CC21CCCC1 here?
Answer: > 20 µM (inactive)

Question: O=c1c2c(nc3[nH]ncn13)-c1ccccc1CC21CCCC1 was tested. Which IC50 did it give?
Answer: > 20 µM (inactive)

Question: O=c1c2c(n3nnnc3n1-c1ccccc1)-c1ccccc1CC21CCCC1 was tested. Which IC50 did it give?
Answer: > 20 µM (inactive)

Question: O=c1c2c(n3nnnc3n1Cc1ccc(F)cc1)-c1ccccc1CC21CCCC1 was tested. Which IC50 did it give?
Answer: > 20 µM (inactive)

Question: Cn1c(NCCO)nc2c(c1=O)C1(CCCCC1)Cc1ccccc1-2 was tested. Which IC50 did it give?
Answer: > 20 µM (inactive)

Question: With COc1ccc(Cn2c(=O)c3c(n4nnnc24)-c2ccccc2CC32CCCC2)cc1 as the compound, how does the IC50 read?
Answer: > 20 µM (inactive)

Question: How did the IC50 turn out when COc1ccc2c(c1)-c1c(c(=O)n(Cc3ccc(F)cc3)c3nncn13)C(C)(C)C2 was run?
Answer: > 20 µM (inactive)

Question: With COc1ccc(Cn2c(=O)c3c(n4cnnc24)-c2cc(C)ccc2CC3(C)C)cc1 as the compound, how does the IC50 read?
Answer: > 20 µM (inactive)

Question: With O=c1[nH]c(CN2CCOCC2)nc2c1C1(CCCC1)Cc1ccccc1-2 as the compound, how does the IC50 read?
Answer: > 20 µM (inactive)

Question: Which IC50 does the source give for O=c1c2c(n3nnnc3n1Cc1ccccc1)-c1ccccc1CC21CCCC1 here?
Answer: > 20 µM (inactive)

Question: CC1(C)Cc2ccccc2-c2nc3nn[nH]n3c(=O)c21 was tested. Which IC50 did it give?
Answer: > 20 µM (inactive)

Question: With O=c1c2c(n3cnnc3n1Cc1ccccc1)-c1ccccc1CC21CCCC1 as the compound, how does the IC50 read?
Answer: > 20 µM (inactive)

Question: With CC1(C)Cc2ccccc2-c2c1c(=O)n(Cc1ccccc1)c1nnnn21 as the compound, how does the IC50 read?
Answer: > 20 µM (inactive)

Question: Which IC50 does the source give for Cc1ccc2c(c1)-c1c(c(=O)n(Cc3ccc(Cl)cc3)c3nncn13)C1(CCCCC1)C2 here?
Answer: > 20 µM (inactive)

Question: With Cn1c(=O)c2c(n3cnnc13)-c1ccccc1CC21CCCC1 as the compound, how does the IC50 read?
Answer: > 20 µM (inactive)

Question: With CC1CC(=O)C2=C(C1)Nc1ncnn1C2c1cccnc1 (stereo not drawn) as the compound, how does the IC50 read?
Answer: > 20 µM (inactive)

Question: For O=C1CC(c2ccccc2F)c2c(n3ncnc3[nH]c2=O)N1 (stereo not drawn), which IC50 is on record?
Answer: > 20 µM (inactive)

Question: For Cn1c(=S)[nH]c2c(c1=O)C1(CCCCC1)Cc1ccccc1-2, which IC50 is on record?
Answer: > 20 µM (inactive)

Question: Which IC50 does the source give for Cc1ccc2c(c1)-c1c(c(=O)n(Cc3ccccc3)c3nncn13)C1(CCCCC1)C2 here?
Answer: > 20 µM (inactive)

Question: For O=c1c2ccccc2nc2n1C1(CCCC1)Cc1ccccc1-2, which IC50 is on record?
Answer: > 20 µM (inactive)

Question: For O=c1c2c(-c3ccccc3)n3ncnc3nc2ccn1-n1cnnc1, which IC50 is on record?
Answer: > 20 µM (inactive)

Question: COc1ccc2c(c1)-c1c(c(=O)n(Cc3ccccc3)c3nncn13)C1(CCCC1)C2 was tested. Which IC50 did it give?
Answer: > 20 µM (inactive)

Question: CC1(C)Cc2ccccc2-c2c1c(=O)n(Cc1ccccc1)c1nncn21 was tested. Which IC50 did it give?
Answer: > 20 µM (inactive)

Question: COc1ccc2c(c1)-c1c(c(=O)n(Cc3ccc(F)cc3)c3nnnn13)C(C)(C)C2 was tested. Which IC50 did it give?
Answer: > 20 µM (inactive)

Question: With COc1ccc2c(c1)-c1c(c(=O)n(Cc3ccccc3)c3nnnn13)C(C)(C)C2 as the compound, how does the IC50 read?
Answer: > 20 µM (inactive)

Question: How did the IC50 turn out when C=C(C)Cn1c(=O)c2c(n3cnnc13)-c1ccccc1CC21CCCC1 was run?
Answer: > 20 µM (inactive)

Question: Which IC50 does the source give for COc1ccc2c(c1)-c1c(c(=O)n(Cc3ccc(Cl)cc3)c3nncn13)C(C)(C)C2 here?
Answer: > 20 µM (inactive)
